Data from ChEMBL document CHEMBL4689842, “EUbOPEN Chemogenomics Library wave 1” (2021).

System: U2OS
Experiment: Multiplex assay against U2OS
Assay type: toxicity, cell-based
Settings: human
Summary of the method: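 Four dyes were applied at seeding to live cells: Hoechst33342, BioTracker Green Microtubule Cytoskeleton Dye, MitoTracker Red and Annexin V Alexa Fluor 680. Imaging after compound addition used a CQ1 microscope at 37°C and 5% CO2. CellPathfinder machine-learning gating then sorted cells into Hoechst high-intensity objects or normal cells, normal cells into healthy, pyknosed or fragmented nuclei, and pyknosed cells into mitotic or apoptotic, with tubulin, mitochondrial-mass and membrane-permeability phenotypes given as per cents of healthy-nucleus cells.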

[1] = 12 h, 1 µM, compound concentration 1 uM, replicate 1
[2] = 12 h, 1 µM, compound concentration 1 uM, replicate 2
[3] = 12 h, 10 µM, compound concentration 10 uM, replicate 1
[4] = 12 h, 10 µM, compound concentration 10 uM, replicate 2
[5] = 24 h, 1 µM, compound concentration 1 uM, replicate 1
[6] = 24 h, 1 µM, compound concentration 1 uM, replicate 2
[7] = 24 h, 10 µM, compound concentration 10 uM, replicate 1
[8] = 24 h, 10 µM, compound concentration 10 uM, replicate 2
[9] = 48 h, 1 µM, compound concentration 1 uM, replicate 1
[10] = 48 h, 1 µM, compound concentration 1 uM, replicate 2
[11] = 48 h, 10 µM, compound concentration 10 uM, replicate 1
[12] = 48 h, 10 µM, compound concentration 10 uM, replicate 2

## O=C1N/C(=N/c2ccccc2F)S/C1=C\c1ccc(C(=O)O)cc1
[1]
  Population Apoptotic (%): 33%
  Population Fragmented Nuclei (%): 8%
  Population Healthy Nuclei (%): 85%
  Population Hoechst High Intensity Objects (%): 9%
  Population Membrane Permeable-Phenotype (%): 6%
  Population Mitochondria Different-Phenotype (%): 10%
  Population Mitotic Cells (%): 66%
  Population Normal (%): 90%
  Population Pyknosed Nuclei (%): 5%
  Population Tubulin-Different-Phenotype (%): 7%
  Total Cell Count: 130
[2]
  Population Apoptotic (%): 0%
  Population Fragmented Nuclei (%): 3%
  Population Healthy Nuclei (%): 92%
  Population Hoechst High Intensity Objects (%): 8%
  Population Mitochondria Different-Phenotype (%): 16%
  Population Mitotic Cells (%): 100%
  Population Normal (%): 91%
  Population Pyknosed Nuclei (%): 3%
  Population Tubulin-Different-Phenotype (%): 24%
  Total Cell Count: 66
[3]
  Population Apoptotic (%): 25%
  Population Fragmented Nuclei (%): 8%
  Population Healthy Nuclei (%): 82%
  Population Hoechst High Intensity Objects (%): 5%
  Population Membrane Permeable-Phenotype (%): 6%
  Population Mitochondria Different-Phenotype (%): 15%
  Population Mitotic Cells (%): 75%
  Population Normal (%): 94%
  Population Pyknosed Nuclei (%): 8%
  Population Tubulin-Different-Phenotype (%): 8%
  Total Cell Count: 175
[4]
  Population Apoptotic (%): 44%
  Population Fragmented Nuclei (%): 4%
  Population Healthy Nuclei (%): 81%
  Population Hoechst High Intensity Objects (%): 8%
  Population Membrane Permeable-Phenotype (%): 1%
  Population Mitochondria Different-Phenotype (%): 9%
  Population Mitotic Cells (%): 55%
  Population Normal (%): 91%
  Population Pyknosed Nuclei (%): 14%
  Population Tubulin-Different-Phenotype (%): 9%
  Total Cell Count: 59
[5]
  Population Apoptotic (%): 33%
  Population Fragmented Nuclei (%): 9%
  Population Healthy Nuclei (%): 81%
  Population Membrane Permeable-Phenotype (%): 4%
  Population Mitochondria Different-Phenotype (%): 6%
  Population Mitotic Cells (%): 66%
  Population Pyknosed Nuclei (%): 8%
  Population Tubulin-Different-Phenotype (%): 4%
  Total Cell Count: 131
[6]
  Population Apoptotic (%): 0%
  Population Fragmented Nuclei (%): 7%
  Population Healthy Nuclei (%): 85%
  Population Hoechst High Intensity Objects (%): 5%
  Population Membrane Permeable-Phenotype (%): 5%
  Population Mitochondria Different-Phenotype (%): 10%
  Population Mitotic Cells (%): 100%
  Population Normal (%): 94%
  Population Pyknosed Nuclei (%): 7%
  Population Tubulin-Different-Phenotype (%): 23%
  Total Cell Count: 69
[7]
  Population Apoptotic (%): 20%
  Population Fragmented Nuclei (%): 6%
  Population Healthy Nuclei (%): 85%
  Population Hoechst High Intensity Objects (%): 3%
  Population Membrane Permeable-Phenotype (%): 4%
  Population Mitochondria Different-Phenotype (%): 10%
  Population Mitotic Cells (%): 80%
  Population Normal (%): 96%
  Population Pyknosed Nuclei (%): 8%
  Population Tubulin-Different-Phenotype (%): 5%
  Total Cell Count: 234
[8]
  Population Apoptotic (%): 60%
  Population Fragmented Nuclei (%): 5%
  Population Healthy Nuclei (%): 88%
  Population Hoechst High Intensity Objects (%): 5%
  Population Membrane Permeable-Phenotype (%): 2%
  Population Mitochondria Different-Phenotype (%): 6%
  Population Mitotic Cells (%): 40%
  Population Normal (%): 94%
  Population Pyknosed Nuclei (%): 5%
  Population Tubulin-Different-Phenotype (%): 16%
  Total Cell Count: 73
[9]
  Population Apoptotic (%): 27%
  Population Healthy Nuclei (%): 86%
  Population Hoechst High Intensity Objects (%): 1%
  Population Membrane Permeable-Phenotype (%): 1%
  Population Mitochondria Different-Phenotype (%): 14%
  Population Mitotic Cells (%): 72%
  Population Normal (%): 98%
  Population Pyknosed Nuclei (%): 6%
  Population Tubulin-Different-Phenotype (%): 6%
  Total Cell Count: 134
[10]
  Population Apoptotic (%): 0%
  Population Fragmented Nuclei (%): 6%
  Population Healthy Nuclei (%): 92%
  Population Hoechst High Intensity Objects (%): 5%
  Population Membrane Permeable-Phenotype (%): 7%
  Population Mitochondria Different-Phenotype (%): 16%
  Population Mitotic Cells (%): 100%
  Population Normal (%): 94%
  Population Pyknosed Nuclei (%): 1%
  Population Tubulin-Different-Phenotype (%): 23%
  Total Cell Count: 76
[11]
  Population Apoptotic (%): 21%
  Population Healthy Nuclei (%): 90%
  Population Membrane Permeable-Phenotype (%): 2%
  Population Mitochondria Different-Phenotype (%): 14%
  Population Mitotic Cells (%): 78%
  Population Pyknosed Nuclei (%): 5%
  Population Tubulin-Different-Phenotype (%): 5%
  Total Cell Count: 338
[12]
  Population Apoptotic (%): 22%
  Population Fragmented Nuclei (%): 4%
  Population Healthy Nuclei (%): 83%
  Population Hoechst High Intensity Objects (%): 2%
  Population Membrane Permeable-Phenotype (%): 6%
  Population Mitochondria Different-Phenotype (%): 9%
  Population Mitotic Cells (%): 77%
  Population Normal (%): 97%
  Population Pyknosed Nuclei (%): 12%
  Population Tubulin-Different-Phenotype (%): 22%
  Total Cell Count: 105
